Screening results from PubChem BioAssay.
Sampled rows, rich in hits. Any-hit rate of the full collection: about 0.99%.
Dyrk1A ADPGlo = rat Dyrk1A kinase inhibitors, primary screen, biochemical, single point, plate reader; Dual specificity tyrosine-phosphorylation-regulated kinase 1A (Rattus norvegicus), Q63470; ADP-Glo luminescence, NFATc1 peptide; inhibition, % at 12.5 µM; 310,000 compounds, 0.43% hits; in the data active = inhibition above about 50%;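 also: plate controls were vehicle with enzyme for no effect and no enzyme for full effect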
Rce1 inh = yeast Rce1p protease inhibitors, primary screen, biochemical, fluorescence, cell-free homogeneous. yeast membranes, quenched prenylated peptide cleavage fluorescence. 290,000 compounds, 0.27% hits. calls only. CAAX prenyl protease 2 (Saccharomyces cerevisiae (strain ATCC 204508 / S288c)), Q03530;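 active = fall in fluorescence gain of 50% or more versus controls, with final raw signal at or below 3038400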;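 also: plate controls were neutral control wells for no effect and wells lacking membranes for full effect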
AI-2 QS mod = Vibrio harveyi AI-2 quorum sensing modulators, primary screen, JMH597 strain, luminescence/OD600 ratio; activity change, % at 7.5 µM; Vibrio harveyi JMH597 AI-2 luminescence/OD600 ratio, 9 h; stronger effect = lower value; strain lacks LuxN and CqsS sensors; 0 = neutral-control median; 300,000 compounds, 0.4% hits; AID 2094, 2009; in the data active = activity change below about -75%, passing the limit was not always enough;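 also: luminescence divided by OD600 gain over 9 h not by final OD600 alone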
GSK3A inh = blockers of GSK3A enzyme activity – biochemical, luminescence, cell-free homogeneous, HTS, primary screen; Glycogen synthase kinase-3 alpha (Homo sapiens), P49840; GSK-3 alpha kinase, ADP-Glo luminescence, 60 min; inhibition, % at 10 µM; 320,000 compounds, 0.1% hits; AID 2650, 2010;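 active = more than half of replicates show inhibition above 20%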;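 also: GST-tagged GSK-3 alpha with peptide substrate and 25 µM ATP; 0% = DMSO neutral wells and 100% = GW8510 positive control wells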
STK33 kinase inh = inhibitors of purified STK33 kinase, primary screen, biochemical, ADP-Glo luminescence, homogeneous, cell-free; Serine/threonine-protein kinase 33 (Homo sapiens), Q9BYT3; MBP phosphorylation; inhibition, % at 10 µM; 320,000 compounds, 0.073% hits; AID 2661, 2010;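 active = inhibition at or above 25%, using the most active replicate where run in duplicate; inactive = inhibition below 25%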
Target sequence (Q9BYT3 whole entry, looked up): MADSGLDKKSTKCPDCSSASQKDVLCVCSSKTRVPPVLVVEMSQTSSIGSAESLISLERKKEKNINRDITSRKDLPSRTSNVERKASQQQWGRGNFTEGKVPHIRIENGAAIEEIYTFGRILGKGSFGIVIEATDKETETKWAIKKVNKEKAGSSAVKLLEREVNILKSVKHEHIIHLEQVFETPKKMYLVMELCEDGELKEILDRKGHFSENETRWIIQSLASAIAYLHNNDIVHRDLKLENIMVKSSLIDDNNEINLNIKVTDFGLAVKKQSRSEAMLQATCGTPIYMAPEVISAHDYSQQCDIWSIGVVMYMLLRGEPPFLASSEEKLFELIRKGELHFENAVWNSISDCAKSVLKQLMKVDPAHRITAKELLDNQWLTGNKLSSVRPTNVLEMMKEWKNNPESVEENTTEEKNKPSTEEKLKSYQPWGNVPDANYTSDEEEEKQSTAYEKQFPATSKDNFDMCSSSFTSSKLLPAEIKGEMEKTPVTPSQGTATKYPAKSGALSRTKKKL
GSK3B inh = human GSK3beta kinase inhibitors, primary screen, biochemical, cell-free homogeneous, HTS; GST-GSK3beta kinase, ADP-Glo luminescence, 60 min; stronger effect = lower value; activity score (negative = inhibition), % at 10 µM; 300,000 compounds, 0.038% hits; Glycogen synthase kinase-3 beta (Homo sapiens), P49841;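 active = more than half of replicate wells score below -50%, meaning over 50% inhibition versus plate controls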;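 also: 0% = median DMSO wells and -100% = median GW8510 positive control wells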
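Test system: GST-fused GSK3beta enzyme, cell-free | Quantity: 1.6 ng GST-GSK3beta enzyme per well | Reagent: 25 µM ATP with peptide substrate | Schedule: 60 min enzyme reaction, room temperature | Signal: Luminescent ADP-Glo measurement of ADP formed | Read-out basis: Score relative to plate controls | Control set: DMSO and 20 µM GW8510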
Dyrk1A artifact = ADP-Glo luciferase interference without Dyrk1A, dose response, artefact control for Dyrk1A inhibitor project, biochemical, luminescence, cherry-pick, set 02; shares compounds with Dyrk1A ADPGlo; ADP-Glo luciferase artifact assay, no Dyrk1A; AC50, µM (highest dose often 12 µM), for the others: at the top dose activity change, negative = inhibition; 1,300 tested, under 10 active; AID 588348, 2011;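 active = fitted half-maximal dose AC50 no more than ten times the top valid tested dose, with luminescence dropping as dose rises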
* = called active by the depositor; i = inactive; . = not tested or not shown.

SMILES	Dyrk1A ADPGlo	Rce1 inh	AI-2 QS mod	GSK3A inh	STK33 kinase inh	GSK3B inh	Dyrk1A artifact
Cc1ccc2c(c1)N(CC(=O)NC1CCCCC1)C(=O)c1cccnc1O2	58*	i	7	.	.	2	6%
Cc1cccc(NC(=S)NNC(=O)c2csc3c2CCC(C)C3)c1 (stereo not drawn)	62*	i	47	.	.	-1	10%
C#CCOCCOCCOCCNc1nc(N2CCN(C(=O)CCCCCCCCCCNC(=O)[C@H]([C@@H](C)CC)n3cc(CCCCCN)nn3)CC2)nc(N2CCN(C(=O)CCCCCCCCCCNC(=O)[C@@H]([C@H](C)CC)n3cc(CCCCCN)nn3)CC2)n1	.	.	.	17	16	.	.
CC(C)C[C@H]1COCCS(=O)(=O)N1Cc1cccc(Cl)c1	51*	i	8	6	0	-7	8%
N#Cc1c(N)nc2c3c(sc(=N)c2c1N)NC(=O)CC3c1c(F)cccc1Cl (stereo not drawn)	67*	i	43	5	0	-4	10%
COc1ccc(-c2cnnc(N/N=C/c3ccc(O)c(O)c3)n2)cc1	68*	i	18	1	3	2	8%
Cc1ccc(N=CC2=C(O)CC(C)(C)CC2=O)nc1	8	i	43	0	-1	-1	.
CC[C@@H](C)[C@H](CNC)NC[C@@H](Cc1cccc2ccccc12)NCCc1cccc(C(F)(F)F)c1	55*	i	1	17	0	-5	4%
O=C(Nc1nncs1)C1CC(=O)N(CCc2ccc(F)cc2)C1 (stereo not drawn)	-7	i	1	-4	-1	-3	.
Cc1noc(NS(=O)(=O)c2ccc(N/C=C\C(=O)c3ccc(Br)cc3)cc2)c1C	63*	i	15	-2	3	3	7%
CCc1nc(Nc2cccc(O)c2)c2oc3ccccc3c2n1	62*	i	34	2	5	-1	10%
CCC(C)(C)NC(=O)C(c1ccc(C)o1)N(Cc1ccc2c(c1)OCO2)C(=O)c1snc(C(N)=O)c1N (stereo not drawn)	-1	i	16	-1	0	2	.
CC(OC(=O)Cn1[nH]c(=O)c2ccccc2c1=O)C(=O)NC1(C#N)CCCCC1 (stereo not drawn)	-6	i	23	-2	-1	2	.
NNc1nc2c(Cl)ccc(Cl)c2s1	57*	i	17	-3	-1	0	8%
CC(=O)c1ccc(NC(=S)Nc2ccc3cn[nH]c3c2)cc1	57*	i	4	-1	5	-7	8%
Cn1c(C(=O)NCC2CCCO2)cc2c(=O)n(C)c3ccccc3c21 (stereo not drawn)	55*	i	29	0	2	-3	10%
COC1=CC(=O)c2c(ccc3ncnc(N)c23)C1=O	51*	.	.	.	.	.	14%
c1ccc2sc(NN=C3CCCCCC3)nc2c1	62*	.	19	4	9	1	9%
O=C(O)c1ccc2c(c1)S(=O)(=O)c1cc(Cl)ccc1C2=O	66*	.	.	74*	-2	.	7%
O=C1CN(C(=O)C2CCC(=O)N(CCc3ccc(Cl)cc3)C2)CCN1 (stereo not drawn)	54*	i	28	2	-2	3	6%
CC(C)(C)C(=O)Nc1nc(-c2ccc3c(c2)OCO3)cs1	17	i	-2	2	1	-2	.
Cc1ccc(NC(=O)CSc2nnnn2C2CCCC2)cc1S(=O)(=O)N1CCOCC1	3	.	.	-2	-1	.	.
CCOC(=O)Cc1c(Cl)c2ccccc2[nH]c1=O	-6	i	32	-1	-2	-3	.
Nc1cc(=O)[nH]c(SCC(=O)Nc2ccc(N3CCCCC3)cc2)n1	-3	.	.	0	-1	.	.
C=CCn1cc(-c2ccc(Cl)cc2)cc(C#N)c1=O	-6	i	17	1	-2	-4	.
SMILES	Dyrk1A ADPGlo	Rce1 inh	AI-2 QS mod	GSK3A inh	STK33 kinase inh	GSK3B inh	Dyrk1A artifact
CCCOc1ccc(-c2c(C(=O)N/N=C/c3ccncc3)nnn2-c2nonc2N)cc1	.	i	14	3	-1	-8	.
COc1ccccc1CNC(=O)Cn1c(=O)oc2cc(S(=O)(=O)N3CCCC3)ccc21	-2	i	34	5	-2	2	.
CC1(c2ccc3c(c2)OCO3)NC(=O)N(CC(=O)Nc2ccccc2)C1=O (stereo not drawn)	13	.	.	.	.	.	.
O=c1/c(=C\c2cccn2-c2ccccc2)sc2nc3ccccc3n12	-6	.	.	.	.	.	.
COC(=O)C1=C(C)NC(C)=C(C(=O)OCC2CCCO2)C1c1cccc(Br)c1 (stereo not drawn)	10	.	16	-3	-1	-1	.
CCC(=O)Nc1c(C#N)c2nc3ccccc3nc2n1-c1ccccc1C	55*	i	-2	14	0	-5	8%
Cc1ccc(S(=O)(=O)N(C)S(=O)(=O)c2ccc(C#N)cc2)cc1	.	i	20	0	-1	-1	.
Cc1ccc2[nH]c3c(Cl)ncnc3c2c1	17	i	10	-2	3	3	.
Clc1ccc2[nH]c3c(c2c1)CCc1cn[nH]c1-3	51*	i	11	15	9	-36	7%
CCCCn1c(NCCO)nc2ccccc21	58*	i	15	1	-2	2	11%
COCCN(C(=O)COC(=O)Cc1coc2cc3c(cc12)CCC3)c1c(N)n(Cc2ccccc2)c(=O)[nH]c1=O	.	i	-12	0	1	1	.
Cc1ccc(S(=O)(=O)Nc2ccccc2C(=O)Nc2nc(-c3ccc(F)cc3)cs2)cc1	-17	i	18	.	.	1	.
COc1cccc(-c2nnc3n2N=C(C(C)(C)C)CS3)c1	79*	i	-5	.	4	6	8%
CCn1ncc(Br)c1C(=O)Nc1ccccc1C(F)(F)F	0	i	6	-5	-1	-4	.
C=CCN1C(=O)/C(=C/c2ccccc2)S/C1=N/c1nccs1	58*	i	12	-1	0	1	7%
Cc1ccc(C(=O)NCCNC(=O)c2cccnc2)cc1	0	i	10	1	0	-3	.
Cc1cccc(C)c1NC(=O)C(C)Sc1nnc(C)n1CC1CCCO1 (stereo not drawn)	0	i	8	.	.	1	.
COc1cc(NC(=O)Cn2nnc(-c3ccncc3)n2)cc(OC)c1	.	i	-35	-5	-1	1	.
COc1ccc(O)c(-c2cc(-c3cccs3)[nH]n2)c1	70*	i	25	1	2	2	8%
NC(=O)CC(NC(=O)c1cccc(Br)c1)c1ccc(N2CCN(c3ccccn3)CC2)c([N+](=O)[O-])c1 (stereo not drawn)	54*	i	23	-2	0	-2	10%
CC(/C=C/c1ccc(O)cc1)=N/O	89*	i	7	14	9	-5	9%
